In the EternaBench riboswitch data:

Tested on: MS2 coat protein
Assay: apparent Kd, MS2 coat protein; higher = weaker binding; RNA-MaP array; FMN 200 µM where present
Summary of the method: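 Green signal was scaled to red-channel RNA signal and control-cluster median Fmax, and the apparent Kd was taken as the median of filtered per-cluster binding-curve fits. The binding series used SNAP-549-labelled MS2 coat protein from 0.7 or 1.5 nM, doubling to 3 µM, on designs transcribed by stalled E. coli RNA polymerase on Illumina sequencing-chip clusters. Each series ran without and then with constant ligand in 100 mM Tris-HCl pH 7.5, 80 mM KCl, 4 mM MgCl2, BSA, DTT, yeast tRNA and Tween-20.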

[1] = designed as: OFF switch for flavin mononucleotide, no ligand
[2] = ligand present: flavin mononucleotide, designed as: OFF switch for flavin mononucleotide
[3] = designed as: ON switch for flavin mononucleotide, no ligand
[4] = ligand present: flavin mononucleotide, designed as: ON switch for flavin mononucleotide

Sequence | apparent Kd [1] [nM] | apparent Kd [2] [nM] | apparent Kd [3] [nM] | apparent Kd [4] [nM]
CAGCGAAAGUAGAAGGCAGUACUGAUACAGUACUGAGGAUAUACAUGAGGAUCACCCAUGUCCUUCAGCUGGAAAUAAAUAAAA | 5.9 | 50.9 | – | –
CAGCUGAAAGUCAGGAUAUCUAGAGCUUCGGCUCUAGAGAAGGGACAUGAGGAUCACCCAUGUGGUCACAGCUG | 1420 | 149 | – | –
CAGCUUUACGAGGAUAUGGAAGGAGUCAACUUGCCAGAAGGUGUAACAUGAGGAUCACCCAUGUGGCCCGUGAC | 66.1 | 69.4 | – | –
CAGGUAGACUGAGGAUAUACAAUAAACAGCUAGUCUAUCUAGCUGCCGACAUGAGGAUCACCCAUGUAGAAGGCAGUCUGCCUG | 18.5 | 40 | – | –
CAGUACAGAGGAUAUACAUGAGGAUCACCCAUGUGUUUCAGCUAGGAGACUAGCGAGUGUAGAAGGCUGUACUG | 37.4 | 360 | – | –
CAGUACUGAGGAUAUACAUGAGGAUCACCCAUGUAUCCUAGCUAGGAAACUAGCAAAUGUAGAAGGCAGUACUG | 62.5 | 458 | – | –
CAGUACUGAGGAUAUACAUGAGGAUCACCCAUGUGCUCAAAGUAGGAUACUACUAUUAGUAGAAGGCAGUACUG | 22.2 | 214 | – | –
CAGUACUGAGGAUAUACAUGAGGAUCACCCAUGUGUCCUGGCUAGGAUACUAGCAAAGGUAGAAGGCAGUACUG | 16.6 | 125 | – | –
CAGUACUGAGGAUAUACAUGAGGAUCACCCAUGUGUUCCAGCUAGGAAACUAGCUAAAGUAGAAGGCAGUACUG | 21.9 | 424 | – | –
CAGUGCUGUUGAGAGGAUAUGCGGCGACGGACAUGAGGAUCACCCAUGUUAGCGACAGCGUUGCGGCAGAAGGCUCUGCCCGCUA | – | – | 52.3 | 23.1
CAGUUUUGAGGAUAUCCAUCCUCCUACAUGAGGAUCACCCAUGUUUCCCUCUGGGUUUUCGGAGAAGGCAGUUAUC | 341 | 251 | – | –
CAUAAGUCAGAGAAGGCGUACAUGCCCAGACUGUGACGGAUGACGACAUGAGGAUCACCCAUGUACGAGGAUAUCUGAGCAAUC | 22.9 | 168 | – | –
CAUACACAUGAGGAUCACCCAUGUGAGGAUAUGCGUACGUUGUCCGUAGGCGACGUGCGCAGAAGGCGCGAGGU | 37.7 | 35.9 | – | –
CAUGACGAAGGAUAUACAUGAGGAUCACCCAUGUGGUCAUGGAAUUACGUGUUCUCGCGUAGAAGGUUGUAGAG | 11.3 | 12.8 | – | –
CAUGCGGGCGGGUUUUUGAUACAUGAGGAUCACCCAUGUCUUGAGGAUAUCUUUGCAACACGCCAAGAGAAGGCAAGGCGUUUC | 33.6 | 107 | – | –
CAUGUCCUCGCAGGAUAUGCUGGACUUUGUCCAGCAGAAGGGUGAUAACAUGAGGAUCACCCAUGUGGACAUGAUAUAUUUAAU | – | – | 28.1 | 1720
CAUUAAUUCAUUAUAGUAAUUAUACAGGAUAUGUAACAUGAGGAUCACCCAUGUAUUCUUGGUUAACAGAAGGGUAUUACAAGU | 16.5 | 28.4 | – | –
CAUUAAUUCAUUAUAGUUAUUAUACAGGAUAUGUUACAUGAGGAUCACCCAUGUUUUCAUGGUAAACAGAAGGGUAUAUCAAGU | 124 | 232 | – | –
CAUUAUGUUGAGGAUAUGCGCCGGCUCGCUGGCACAGAAGGCGACACAUGAGGAUCACCCAUGUCAGUUCGCGA | 12.2 | 14.8 | – | –
CAUUCCAGGUAGAAGGGAUUACUACAUGAGGAUCACCCAUGUCGAUUGGUCAGGAUAUGCCUGUCACGACGCGUGAUGCUAAAA | – | – | 382 | 187
CAUUGACGACAAUUACAUGAGGAUCACCCAUGUUUUGGGAUGCAGGAUAUGUGGUAUAUUAAUUAACAGAAGGGCAAUAAUUUU | – | – | 34.7 | –
CAUUUGUGAGGAUAUCAGGUGUGCUAGCGUACUGGUACAUCUGAGAAGGCACAUGAGGAUCACCCAUGUUUCUU | – | 43.3 | – | –

Sequence | apparent Kd [1] [nM] | apparent Kd [2] [nM] | apparent Kd [3] [nM] | apparent Kd [4] [nM]
CCACCUCCUGAGGAUAUUGCAUCACCCGACUGAUAAGAAGGCAGAACAUGAGGAUCACCCAUGUGGGUACUCAC | 84 | 87.1 | – | –
CCACGUCACAUCUACAUGAGGAUCACCCAUGUCAAAAGACAUGAGGAUAUGCUACCUAAUUGGUAGCAGAAGGCAUGGACGUGG | – | – | 982 | 64.4
CCACGUCACAUUUACAUGAGGAUCACCCAUGUCGAAAGACAUGAGGAUAUGCUACCUAAUUGGUAGCAGAAGGCAUGGACGUGG | – | – | 203 | 284
CCAGCGUAUGUGAGGAUAUGCUGGUCCUUGGAUCAGCAGAAGGCACAUGAGGAUCACCCAUGUGGAAACGUUGG | 18.7 | 63.5 | – | –
CCAGCGUAUGUGAGGAUAUGCUGGUCCUUGGAUCAGCAGAAGGCACAUGAGGAUCACCCAUGUGGAGACGUUGG | 21.8 | 102 | – | –
CCAGGCUGUGUGAGGAUAUGCUGGUCCUUGGAUCAGCAGAAGGCACAUGAGGAUCACCCAUGUGAAGAGCUUGG | 16.4 | 65 | – | –
CCAUAAAAGAUCCAAAAUUACAACAUGAGGAUCACCCAUGUGCAGGAUAUCGUGAAAGUGAAGUACGAGAAGGGCAGACACUGC | 145 | 166 | – | –
CCAUGGUGGGCAGGAUAUCGUCCAGCUUGCAGACGAGAAGGGCUUAAACAUGAGGAUCACCCAUGUGAAAAGCGGGUUGUCCAA | 26.5 | 131 | – | –
CCCAAACUUGGGUUUGGUGGUUCAUAGGAUAUGCUUGUACAUGAGGAUCACCCAUGUACUAUUGUGCAGAAGGGUGCAUGGCAA | – | – | 36.7 | 26.5
CCCACGAAAGUCGAACGAUGAUGGAGAAGGACUAUAACAUGACAUGAGGAUCACCCAUGUGCCAAGUAGGAUAUCCAUCAUGGG | 5.97 | 5.34 | – | –
CCCGCUGGAGGAUAUGCACUACGUGUGUUUUCUUUUGAGGCACAUGAGGAUCACCCAUGUAGAAGGCCACGCGG | 97.6 | 430 | – | –
CCCUCACAUGAGGAUCACCCAUGUCAGGAUAUUCGGCGGUCAAUUGACCGCCUUAAAGGAAGAAGGGACGUAAA | 12.7 | 18.9 | – | –
CCCUGUGGAGGAUAUUGCAAAGGUGACAUGAGGAUCACCCAUGUUGGACGUUAAGCACUGCAAGAAGGCCGGUUGA | 50 | 24.5 | – | –
CCGAAUGUCACAGGAUAUGGUCCGGGCACGGGACCAGAAGGGUGAUCUCACAUGAGGAUCACCCAUGUGCAGGCGUUAGGCUGC | – | – | 18.6 | 86
CCGAAUGUCACAGGAUAUGGUCCGGGCUCGGGACCAGAAGGGUGAUCUCACAUGAGGAUCACCCAUGUGUAGGCGUUAGGCUAC | – | – | 36.7 | 249
CCGAGCUUGGCAGGAUAUAGACUCGAAGUUGAUCCCGCCGGUGGAGACAUGAGGAUCACCCAUGUCUAGAAGGGCCAGUCGAAA | 11.7 | 36 | – | –
CCGAGGCGAGGAUAUACAUGAGGAUCACCCAUGUCUGACCGACGCGCGCCAGGCAUAUGUAGAAGGCGCCGGAA | 31.5 | 138 | – | –
CCGAUGAGAGUCGGGCUACAUGAGGAUCACCCAUGUGCUUCACAGGAUAUGGUACGUAGUGAGUUCCAGAAGGGUGAUUAAUCU | – | – | 316 | 48.7
CCGAUGCUUAUAAAACAUGAGGAUCACCCAUGUGAGACACAUGAGGAUAUGCAGGUCAAAGACUUGCAGAAGGCAUAGCGUCGG | – | – | 644 | 61.8
CCGAUGUAAGGAUAUCGUGCAAGUUUCAAAAGAGGCUUGUGCGAGAAGGUACAUGAGGAUCACCCAUGUAGGUU | 95.4 | 345 | – | –
CCGCAAAUGCAGGAUAUCGUAUCGGAUACGAUACGAGAAGGGCAAACAUGAGGAUCACCCAUGUGUCCUAGCGG | 15 | 26.6 | – | –
